According to paper PMC12023741 (RSC Advances, 2025):

Key:
HCT-116 cell line = assay: MTT assay, HCT-116; type: cell-based; conditions: for antitumor effect (in words): HCT-116, MTT assay, compared to DOX
HepG2 cell line = assay: MTT assay, HepG2; type: cell-based; conditions: for antitumor effect (in words): HepG2, MTT assay, compared to DOX
[1] = DPPH free radical scavenging; type: biochemical; conditions: read-out: DPPH scavenging activity IC50; stable DPPH radical; mean ± SE, n = 3
Summary of the method: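 Radical-scavenging capacity of the test compounds toward DPPH was measured by a modified Zheleva-Dimitrova procedure. Scavenging activity was recorded and IC50 values were derived from it. Data are mean ± SE, n = 3.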

MCF-7 cell line = assay: MTT assay, MCF-7; type: cell-based; conditions: for antitumor effect (in words): MCF-7, MTT assay, compared to DOX
[2] = system: WI-38 normal cells (human lung fibroblast); assay: MTT assay, WI-38 normal cells; type: cell-based

NC1=NN(c2ccccc2)C(=O)C1/N=N/c1ccc(C(=O)/C=C/c2ccc(O)cc2)cc1 (stereo not drawn) [Compound 3c, 5-Amino-4-((E)-(4-((E)-3-(4-hydroxyphenyl)acryloyl)phenyl)diazenyl)-2-phenyl-2,4-dihydro-3H-pyrazol-3-one]
antitumor effect (in words) (HCT-116 cell line): weak effect
antitumor effect (in words) (HepG2 cell line): weak effect
IC50 [1]: 94.18 ± 0.45 µM
antitumor effect (in words) (MCF-7 cell line): weak effect

NC1=NN(c2ccccc2)C(=O)C1/N=N/c1ccc(C(=O)C=Cc2ccco2)cc1 (stereo not drawn) [Compound 3f, (E)-3-Amino-4-((4-(3-(furan-2-yl)acryloyl)phenyl)diazenyl)-1-phenyl-1H-pyrazol-5(4H)-one]
antitumor effect (in words) (HCT-116 cell line): impressive antitumor effects
antitumor effect (in words) (HepG2 cell line): impressive antitumor effects
IC50 [1]: 27.25 ± 0.19 µM
antitumor effect (in words) (MCF-7 cell line): impressive antitumor effects

NC1=NN(c2ccccc2)C(=O)C1/N=N/c1ccc(C(=O)/C=C/C=C/c2ccccc2)cc1 (stereo not drawn) [Compound 3g, 5-Amino-2-phenyl-4-((E)-(4-((2E,4E)-5-phenylpenta-2,4-dienoyl)phenyl)diazenyl)-2,4-dihydro-3H-pyrazol-3-one]
antitumor effect (in words) (HCT-116 cell line): weak effect
antitumor effect (in words) (HepG2 cell line): weak effect
IC50 [1]: 73.63 ± 0.39 µM
antitumor effect (in words) (MCF-7 cell line): weak effect

NC1=NN(c2ccccc2)C(=O)C1/N=N/c1ccc(C(=O)C=Cc2ccccc2)cc1 (stereo not drawn) [Compound 3a, 5-Amino-4-((E)-(4-cinnamoylphenyl)diazenyl)-2-phenyl-2,4-dihydro-3H-pyrazol-3-one]
antitumor effect (in words) (HCT-116 cell line): impressive antitumor effects
antitumor effect (in words) (HepG2 cell line): impressive antitumor effects
IC50 [1]: 21.4 ± 0.17 µM
antitumor effect (in words) (MCF-7 cell line): impressive antitumor effects

CN(C)c1ccc(/C=C/C(=O)c2ccc(/N=N\C3C(=O)N(c4ccccc4)N=C3N)cc2)cc1 (stereo not drawn) [Compound 3e, 5-Amino-4-((Z)-(4-((E)-3-(4-(dimethylamino)phenyl)acryloyl)phenyl)diazenyl)-2-phenyl-2,4-dihydro-3H-pyrazol-3-one]
antitumor effect (in words) (HCT-116 cell line): moderate effect
antitumor effect (in words) (HepG2 cell line): moderate effect
IC50 [1]: 32.79 ± 0.21 µM
antitumor effect (in words) (MCF-7 cell line): moderate effect

O=C1O[C@H]([C@@H](O)CO)C(O)=C1O [L-ascorbic acid, reference compound]
IC50 [1]: 16.81 ± 0.1 µM

COc1cc(/C=C/C(=O)c2ccc(/N=N/C3C(=O)N(c4ccccc4)N=C3N)cc2)ccc1O (stereo not drawn) [Compound 3b, 5-Amino-4-((E)-(4-((E)-3-(4-hydroxy-3-methoxyphenyl)acryloyl)phenyl)diazenyl)-2-phenyl-2,4-dihydro-3H-pyrazol-3-one]
IC50 (HCT-116 cell line; Homo sapiens, HCT-116): 6.34 ± 0.5 µM
cytotoxic effect on normal cells (in words) [2]: safe toxic profile on normal cells
IC50 (HepG2 cell line; Homo sapiens, HepG2): 5.03 ± 0.4 µM
IC50 [1]: 19.95 ± 0.14 µM
IC50 (MCF-7 cell line; Homo sapiens, MCF7): 3.92 ± 0.2 µM

NC1=NN(c2ccccc2)C(=O)C1/N=N/c1ccc(C(=O)/C=C/c2ccccc2O)cc1 (stereo not drawn) [Compound 3d, 5-Amino-4-((E)-(4-((E)-3-(2-hydroxyphenyl)acryloyl)phenyl)diazenyl)-2-phenyl-2,4-dihydro-3H-pyrazol-3-one]
antitumor effect (in words) (HCT-116 cell line): moderate effect
antitumor effect (in words) (HepG2 cell line): moderate effect
IC50 [1]: 48.59 ± 0.28 µM
antitumor effect (in words) (MCF-7 cell line): moderate effect
